What is called IC50 is the midpoint of a concentration-inhibition curve.

The subject of series [1] is N9. Briefly: Antiinflammatory activity against mouse N9 cells assessed as LPS-induced nitric oxide production at 10 uM after 48 hrs by Griess reaction relative to control. The note with it: N9, 48 h.
The subject of series [2] is N9. Briefly: Cytotoxicity against LPS-stimulated mouse N9 cells at 1 to 30 uM after 48 hrs by MTT assay. The format is cell-based. The note with it: n9, 48 h. In outline:
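N9 microglia seeded at 5 × 10^4 cells/well and exposed to compounds with LPS (1 µg/mL) for 48 h. MTT 0.25 mg/mL then added for 3 h at 37 °C. Formazan dissolved in DMSO and absorbance read at 490 nm.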
Background: Tetrazolium assays rely on reduction of a dye to a coloured formazan, in cell work by metabolically active cells.

Series [3] deals with N9. Briefly: Antiinflammatory activity against mouse N9 cells assessed as LPS-induced nitric oxide production at 30 uM after 48 hrs by Griess reaction relative to control. Conditions: N9, 48 h.
Series [4] relates to N9. Briefly: Antiinflammatory activity against mouse N9 cells assessed as LPS-induced nitric oxide production at 1 uM after 48 hrs by Griess reaction relative to control. Conditions: N9, 48 h.
The subject of series [5] is N9. The series can be described thus: Antiinflammatory activity against mouse N9 cells assessed as LPS-induced nitric oxide production at 3 uM after 48 hrs by Griess reaction relative to control. Conditions: N9, 48 h. (Griess reagent forms a coloured azo dye with nitrite.)
The subject of series [6] is N9. Briefly: Antiinflammatory activity against mouse N9 cells assessed as inhibition of LPS-induced nitric oxide production after 48 hrs by Griess reaction relative to control. Conditions: Homo sapiens, N9, 48 h. The format is functional, cell-based. In outline:
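Murine N9 microglia (IMDM, 5% heat-inactivated FBS, 2 mM L-glutamine, 5 × 10^-5 M 2-mercaptoethanol), 1 × 10^5 cells/well, precultured 24 h at 37 °C, 5% CO2. Then LPS 1 µg/mL plus compound (DMSO stock diluted in PBS pH 7.4, DMSO ≤0.1%) for 48 h. Supernatant nitrite read by Griess reagent, 15 min room temperature, A540. Expressed as % of LPS-only response. IC50 from linear/nonlinear regression, n = 3. Curcumin positive control.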

For `C[C@@]12CC(=O)[C@H]3C[C@]1(O)O[C@H](O2)[C@@H]3COC(=O)c1ccccc1` [PAEONIFLORIGENONE], in the series on N9 [1], the NO production (% of LPS control) at 10 µM was determined as 24.5%. In the series on N9 [2], the Activity result is given as “Toxic”. The NO production (% of LPS control) at 30 µM in the series on N9 [3] is 26.7%. Moreover, the NO production (% of LPS control) at 1 µM in the series on N9 [4] turned out to be 92.6%. Further, in the series on N9 [5], the NO production (% of LPS control) at 3 µM is 71.9%.
The corresponding values for `C[C@@]12C[C@@]3(O)O[C@@H](O1)[C@]1(COC(=O)c4ccccc4)[C@@H]3C[C@]12O[C@@H]1O[C@H](COC(=O)c2ccccc2)[C@@H](O)[C@H](O)[C@H]1O` [BENZOYLPAEONIFLORIN] are 79.5%, “Toxic”, 68.6%, 86.3% and 81.4%.
On to `COC1O[C@@]2(C)CC(=O)[C@@H]3C[C@]2(O[C@@H]2O[C@H](CO)[C@@H](O)[C@H](O)[C@H]2O)[C@@]13COC(=O)c1ccccc1` (stereo partly specified), for which the IC50 with N9 [6] is more than 100 µM.
As to `C[C@@]12C[C@@]3(O)O[C@@H](O1)[C@]1(COC(=O)c4ccccc4)[C@@H]3C[C@]12O[C@@H]1O[C@H](COC(=O)c2cc(O)c(O)c(O)c2)[C@@H](O)[C@H](O)[C@H]1O` [GALLOYLPAEONIFLORIN], the NO production (% of LPS control) at 10 µM in the series on N9 [1] was found to be 62.1%. Besides, the Activity entry in the series with N9 [2] is listed as “Toxic”. For the same compound, in the series on N9 [3], the NO production (% of LPS control) at 30 µM was determined as 69.5%. Besides, the NO production (% of LPS control) at 1 µM in the series on N9 [4] came to 82.1%. In addition, in the series on N9 [5], the NO production (% of LPS control) at 3 µM came to 84.4%.

The values are drawn from ChEMBL document CHEMBL1154236, “Monoterpenes from Paeonia albiflora and their inhibitory activity on nitric oxide production by lipopolysaccharide-activated microglia” (J Nat Prod, 2009).
